Data: ChEMBL document CHEMBL3745705, “Discovery of Oral VEGFR-2 Inhibitors with Prolonged Ocular Retention That Are Efficacious in Models of Wet Age-Related Macular Degeneration” (J Med Chem, 2015)
In brackets after ≈: the same amount, converted by molar mass.

Columns and labels:
[1] = species on record: Mus musculus; experiment: animal or person; conditions: C57BL/6, po, read-out: INH
[2] = Aqueous solubility of the compound at pH 6.8; conditions: aqueous medium
[3] = system: Plasma; experiment: Dose normalized plasma concentration in Brown Norway rat plasma at 2 mg/kg, po measured at 24 hrs by LC-MS/MS analysis; assay type: ADME, organism-based; conditions: in vivo
Method in brief: (§1)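 Single oral dose to three-month-old Brown Norway rats as a suspension in 0.5% MC/0.1% tween 80, WFI. Retina, posterior eye cup (RPE/choroid/sclera) and plasma collected from 2 rats per time point up to 144 h. Tissues homogenized, plasma proteins precipitated, drug quantified by LC-MS/MS.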

[4] = system: Rattus norvegicus; experiment: Oral bioavailability in Brown Norway rat at 3 mg/kg by LC-MS/MS analysis; assay type: ADME, organism-based; conditions: in vivo
[5] = system: Rattus norvegicus; experiment: AUC (0 to 8 hrs) in Brown Norway rat at 3 mg/kg, po by LC-MS/MS analysis; assay type: ADME, organism-based; set-up: dose 3 mg/kg, time < 8 hr, route oral; conditions: in vivo
[6] = Dose normalized drug uptake in Brown Norway rat retina at 2 mg/kg, po by LC-MS/MS analysis; assay type: ADME, organism-based; conditions: in vivo
Method in brief: as §1

[7] = system: Plasma; experiment: Dose normalized AUC (0 to 24 hrs) in Brown Norway rat plasma at 2 mg/kg, po; assay type: ADME, organism-based; conditions: in vivo
[8] = Dose normalized AUC (0 to 24 hrs) in Brown Norway rat posteior eye cup at 2 mg/kg, po; assay type: ADME, organism-based; conditions: in vivo
[9] = Dose normalized Cmax in Brown Norway rat posteior eye cup at 2 mg/kg, po; assay type: ADME, organism-based; conditions: in vivo
Method in brief: as §1

[10] = Half life in Brown Norway rat at 3 mg/kg, po or 1 mg/kg, iv by LC-MS/MS analysis; assay type: ADME, organism-based; conditions: in vivo
[11] = Volume of distribution at steady state in Brown Norway rat at 3 mg/kg, po or 1 mg/kg, iv by LC-MS/MS analysis; assay type: ADME, organism-based; conditions: in vivo, read-out: Vdss
[12] = system: Rattus norvegicus; experiment: Antiangiogenic activity in po dosed Brown Norway rat laser-induced choroidal neovascularization model assessed as inhibition of neovascular lesion formation administered qd for 14 days by microscopic analysis; assay type: functional; conditions: 336 h
Method in brief: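 Male Brown Norway rats, about 12 weeks old, dosed by oral gavage starting about 1 h before laser. Lesions were made under ketamine/xylazine i.p. (40–80 / 5–10 mg/kg) with 532 nm laser pulses (30 ms, 190 mW, 200 µm spot), about 4 lesions per eye and 10 rats per group. Vessels were labelled with i.v. 2,000 kD FITC dextran, eyes fixed in 4% paraformaldehyde, and CNV area measured blinded.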

[13] = Dose normalized AUC (0 to 24 hrs) in Brown Norway rat retina at 2 mg/kg, po; assay type: ADME, organism-based; conditions: in vivo
[14] = Drug uptake in Brown Norway rat posteior eye cup at 2 mg/kg, po; assay type: ADME, organism-based; conditions: in vivo
Method in brief: as §1

[15] = target: Voltage-gated inwardly rectifying potassium channel KCNH2 (Homo sapiens, UniProt Q12809); experiment: Inhibition of human ERG channel by automated Q-patch assay
[16] = system: Plasma; experiment: Dose normalized Cmax in Brown Norway rat plasma at 2 mg/kg, po; assay type: ADME, organism-based; conditions: in vivo
Method in brief: as §1

[17] = Dose normalized Cmax in Brown Norway rat retina at 2 mg/kg, po; assay type: ADME, organism-based; conditions: in vivo
Method in brief: as §1

[18] = system: Mus musculus; experiment: Antiangiogenic activity in po dosed C57BL/6 mouse laser-induced choroidal neovascularization assessed as inhibition of neovascular lesion formation administered qd for 6 days measured on day 7 by microscopic analysis; assay type: functional; conditions: C57BL/6, po
[19] = Cmax in Brown Norway rat at 3 mg/kg, po or 1 mg/kg, iv by LC-MS/MS analysis; assay type: ADME, organism-based; conditions: in vivo
[20] = system: Plasma; experiment: Dose normalized plasma concentration in Brown Norway rat plasma at 6 mg/kg, po measured at 24 hrs by LC-MS/MS analysis; assay type: ADME, organism-based; conditions: in vivo
[21] = Dose normalized AUC (0 to 24 hrs) in Brown Norway rat posteior eye cup at 6 mg/kg, po; assay type: ADME, organism-based; conditions: in vivo
[22] = Dose normalized drug uptake in Brown Norway rat retina at 6 mg/kg, po by LC-MS/MS analysis; assay type: ADME, organism-based; conditions: in vivo
[23] = Dose normalized AUC (0 to 24 hrs) in Brown Norway rat retina at 6 mg/kg, po; assay type: ADME, organism-based; conditions: in vivo
[24] = Dose normalized Cmax in Brown Norway rat posteior eye cup at 6 mg/kg, po; assay type: ADME, organism-based; conditions: in vivo
[25] = Cmax in Brown Norway rat at 10 mg/kg, po or 1 mg/kg, iv by LC-MS/MS analysis; assay type: ADME, organism-based; conditions: in vivo
Method in brief: (§2)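 Brown Norway rats dosed i.v. at 1 mg/kg (n = 2; NMP/PG/cremophorEL/PBS or NMP/PEG 300/WFI vehicle) or p.o. at 3 or 10 mg/kg (n = 3; 0.5% MC/0.1% tween 80, WFI). Clearance, Vdss, t1/2, Cmax, AUC 0-8h and oral bioavailability calculated from plasma levels.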

[26] = system: Rattus norvegicus; experiment: Oral bioavailability in Brown Norway rat at 10 mg/kg by LC-MS/MS analysis; assay type: ADME, organism-based; conditions: in vivo
Method in brief: as §2

[27] = Half life in Brown Norway rat at 10 mg/kg, po or 1 mg/kg, iv by LC-MS/MS analysis; assay type: ADME, organism-based; conditions: in vivo
Method in brief: as §2

[28] = Volume of distribution at steady state in Brown Norway rat at 10 mg/kg, po or 1 mg/kg, iv by LC-MS/MS analysis; assay type: ADME, organism-based; conditions: in vivo, read-out: Vdss
Method in brief: as §2

[29] = system: Plasma; experiment: Dose normalized AUC (0 to 24 hrs) in Brown Norway rat plasma at 6 mg/kg, po; assay type: ADME, organism-based; conditions: in vivo
[30] = system: Plasma; experiment: Dose normalized Cmax in Brown Norway rat plasma at 6 mg/kg, po; assay type: ADME, organism-based; conditions: in vivo
[31] = system: Rattus norvegicus; experiment: AUC (0 to 8 hrs) in Brown Norway rat at 10 mg/kg, po by LC-MS/MS analysis; assay type: ADME, organism-based; set-up: dose 10 mg/kg, time < 8 hr, route oral; conditions: in vivo
[32] = Dose normalized Cmax in Brown Norway rat retina at 6 mg/kg, po; assay type: ADME, organism-based; conditions: in vivo
[33] = Dose normalized drug uptake in Brown Norway rat posteior eye cup at 6 mg/kg, po; assay type: ADME, organism-based; conditions: in vivo

Chain of Voltage-gated inwardly rectifying potassium channel KCNH2 (Q12809 whole entry): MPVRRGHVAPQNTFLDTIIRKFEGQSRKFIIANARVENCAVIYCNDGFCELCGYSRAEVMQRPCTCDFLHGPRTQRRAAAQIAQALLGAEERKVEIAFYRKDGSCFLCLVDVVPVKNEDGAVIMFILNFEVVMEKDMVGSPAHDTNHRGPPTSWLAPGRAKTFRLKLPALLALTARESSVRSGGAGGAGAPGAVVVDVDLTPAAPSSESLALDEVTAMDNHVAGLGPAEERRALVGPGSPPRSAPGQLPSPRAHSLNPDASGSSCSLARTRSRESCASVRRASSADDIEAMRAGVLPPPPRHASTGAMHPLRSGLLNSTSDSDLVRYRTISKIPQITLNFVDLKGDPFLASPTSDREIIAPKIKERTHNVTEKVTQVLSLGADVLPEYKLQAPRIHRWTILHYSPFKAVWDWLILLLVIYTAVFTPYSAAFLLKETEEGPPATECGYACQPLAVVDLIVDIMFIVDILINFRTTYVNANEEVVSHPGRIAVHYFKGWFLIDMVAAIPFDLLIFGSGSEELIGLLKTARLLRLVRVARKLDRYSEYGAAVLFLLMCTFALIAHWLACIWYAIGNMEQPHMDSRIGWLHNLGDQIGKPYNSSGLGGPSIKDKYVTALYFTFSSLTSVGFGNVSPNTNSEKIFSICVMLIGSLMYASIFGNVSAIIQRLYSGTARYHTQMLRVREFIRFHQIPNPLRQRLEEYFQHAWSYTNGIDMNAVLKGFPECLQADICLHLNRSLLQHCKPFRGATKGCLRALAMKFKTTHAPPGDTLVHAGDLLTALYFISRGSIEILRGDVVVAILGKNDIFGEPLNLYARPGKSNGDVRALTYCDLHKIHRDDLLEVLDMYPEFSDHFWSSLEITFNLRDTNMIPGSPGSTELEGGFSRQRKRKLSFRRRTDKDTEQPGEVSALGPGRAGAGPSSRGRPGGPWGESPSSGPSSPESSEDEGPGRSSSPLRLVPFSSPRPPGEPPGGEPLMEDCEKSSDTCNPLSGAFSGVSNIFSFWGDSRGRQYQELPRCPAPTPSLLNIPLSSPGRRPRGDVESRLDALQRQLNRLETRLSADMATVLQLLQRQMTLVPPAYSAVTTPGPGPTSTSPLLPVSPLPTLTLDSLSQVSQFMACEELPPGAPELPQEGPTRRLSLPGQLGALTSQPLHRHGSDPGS

`CC(C)(C)c1cc(NC(=O)n2ccc3cc(Oc4ncnc5c4CNC5)ccc32)no1` gave an inhibition in vivo at 10 mg/kg [1] of 83% and a solubility [2] of 20 µM (≈ 8.37 µg/mL).

Compound `CCN1CCc2c(ncnc2Oc2ccc3c(ccn3C(=O)Nc3cccc(C(F)(F)F)c3)c2)C1` has an inhibition in vivo at 10 mg/kg [1] of 81% and a solubility [2] of under 5 µM.

`CC(C)c1cc(NC(=O)n2ccc3cc(Oc4ncnc5c4CCNC5)ccc32)n[nH]1` showed an inhibition in vivo at 10 mg/kg [1] of 0% and a solubility [2] of 833 µM (≈ 348 µg/mL).

Work on `CC(=O)N1CCc2c(ncnc2Oc2ccc3c(ccn3C(=O)Nc3cccc(C(F)(F)F)c3)c2)C1` yielded an inhibition in vivo at 10 mg/kg [1] of 0%.

`O=C(Nc1cc(C2CC2)on1)n1ccc2cc(Oc3ncnc4c3CNC4)ccc21` showed a Cp/dose [3] of 6 nM/mg/kg, an F [4] of 100% and an AUC [5] of 29.4 µM·h. It also gave a Druguptake/dose [6] of 65 nM/mg/kg, an AUC/dose [7] of 15014 nM·h/mg/kg and an AUC/dose [8] of 92954 nM·h/mg/kg. It also gave a Cmax/dose [9] of 5293 nM/mg/kg, a half-life [10] of 1.2 h and a Vd [11] of 0.5 L/kg. For the same compound, the ED50 [12] was 0.7 mg/kg, the ED90 [12] was 2.7 mg/kg and the AUC/dose [13] was 2692 nM·h/mg/kg. The inhibition in vivo at 10 mg/kg [1] was 98%, the Druguptake/dose [14] was 3344 nM/mg/kg and the IC50 [15] was over 30 µM. For the same compound, the solubility [2] was 110 µM (≈ 44.3 µg/mL), the Cmax/dose [16] was 3225 nM/mg/kg and the Cmax/dose [17] was 337 nM/mg/kg. It also gave an ED50 [18] of 1.8 mg/kg, an ED90 [18] of 4.8 mg/kg and a Cmax [19] of 11 µM.

In the case of `C[C@@H]1NCc2ncnc(Oc3ccc4c(ccn4C(=O)Nc4cc(C(C)(C)C)on4)c3)c21`, the inhibition in vivo at 10 mg/kg [1] is reported as 33%.

`CNCc1cc(Oc2ccc3c(ccn3C(=O)Nc3ccc(F)c(C(F)(F)F)c3)c2)ncn1` showed an inhibition in vivo at 10 mg/kg [1] of 92%.

With `CC(C)(C)c1cc(NC(=O)n2ccc3cc(Oc4ncnc5c4CCNC5)ccc32)no1` the inhibition in vivo at 10 mg/kg [1] was 83%, the IC50 [15] was 7 µM and the solubility [2] was 167 µM (≈ 72.2 µg/mL).

Compound `C[C@@H]1Cc2c(ncnc2Oc2ccc3c(ccn3C(=O)Nc3cc(C4(C)CC4)[nH]n3)c2)CN1` has an inhibition in vivo at 10 mg/kg [1] of 48%.

Work on `O=C(Nc1cccc(C(F)(F)F)c1)n1ccc2cc(Oc3ncnc4c3CNCC4)ccc21` yielded an inhibition in vivo at 10 mg/kg [1] of 0%.

With `Nc1cc(Oc2ccc3c(ccn3C(=O)Nc3cccc(C(F)(F)F)c3)c2)ncn1` the inhibition in vivo at 10 mg/kg [1] was 44% and the solubility [2] was under 5 µM.

Work on `CC1(c2cc(NC(=O)n3ccc4cc(Oc5ncnc6c5CNC6)ccc43)no2)CC1` yielded an inhibition in vivo at 10 mg/kg [1] of 90%.

For `CC1(c2cc(NC(=O)n3ccc4cc(Oc5ncnc6c5CCNC6)ccc43)n[nH]2)CC1`, the Cp/dose [20] was 0.7 nM/mg/kg, the AUC/dose [21] was 2386 nM·h/mg/kg and the Druguptake/dose [22] was 13 nM/mg/kg. The AUC/dose [23] was 310 nM·h/mg/kg, the Cmax/dose [24] was 110 nM/mg/kg and the Cmax [25] was 0.505 µM. It also gave an F [26] of 51%, a half-life [27] of 2.7 h and a Vd [28] of 22 L/kg. The AUC/dose [29] was 166 nM·h/mg/kg, the ED50 [12] was 2.7 mg/kg and the ED90 [12] was 13.6 mg/kg. For the same compound, the inhibition in vivo at 10 mg/kg [1] was 64%, the Cmax/dose [30] was 33 nM/mg/kg and the AUC [31] was 1.12 µM·h. For the same compound, the solubility [2] was 252 µM (≈ 108 µg/mL), the Cmax/dose [32] was 15 nM/mg/kg and the Druguptake/dose [33] was 102 nM/mg/kg. For the same compound, the ED50 [18] was 7.8 mg/kg and the ED90 [18] was 25.3 mg/kg.

For `O=C(Nc1cccc(C(F)(F)F)c1)n1ccc2cc(Oc3cc(CO)ncn3)ccc21`, the inhibition in vivo at 10 mg/kg [1] was 45%.
